Measured values published in ChEMBL document CHEMBL2384906, “Biological activity, design, synthesis and structure activity relationship of some novel derivatives of curcumin containing sulfonamides” (Eur J Med Chem, 2013).
Values after ≈ are worked out from the molar mass of the structure shown. Active and inactive are the calls of the source. The rule behind the calls is not given here.

Experiments:
Mus musculus = experiment: Antiinflammatory activity in mouse assessed as inhibition of carrageenan-induced increase in paw volume at 200 mg/kg administered 1 hr prior to carrageenan challenge measured after 3 hrs relative to control; format: functional
In short: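 Mice were fasted 2 h and placed in groups of five. Controls received saline i.p. Phenylbutazone was given at 100 mg/kg i.p., curcumin at 200 mg/kg i.p., and derivatives at 200 mg/kg. After 1 h, 0.1 mL of 1% carrageenan in saline was injected subplantar into the right hind paw. Paw volume was followed by plethysmometer for 3 h, and % inhibition was calculated as (Vc − Vt)/Vc × 100.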

HCT-116 = experiment: Cytotoxicity against human HCT116 cells after 24 hrs by MTT assay; format: functional, cell-based
In short: (§1)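 The MTT assay seeded 5 × 10⁴ cells per well and grew them 24 h in RPMI 1640 with compound at 2.5–200 µM. Medium without cells was the blank and adriamycin the positive control. MTT was added for 4 h at 37 °C, formazan was solubilised, and absorbance was read at 570 nm. IC50 is the concentration that cuts viability 50% against untreated cells.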

QG-56 = experiment: Cytotoxicity against human QG56 cells after 24 hrs by MTT assay; format: functional, cell-based; in short: as §1
HeLa = experiment: Cytotoxicity against human HeLa cells after 24 hrs by MTT assay; format: functional, cell-based; in short: as §1
HepG2 = experiment: Cytotoxicity against human HepG2 cells after 24 hrs by MTT assay; format: functional, cell-based; in short: as §1
Trichoderma viride [1] = experiment: Antifungal activity against Trichoderma viride MTCC 1107 after 48 hrs; format: functional; details: MTCC 1107, 48 h
Trichoderma viride [2] = experiment: Antifungal activity against Trichoderma viride MTCC 1107 assessed as zone of inhibition at 20 uM after 48 hrs by disc diffusion method; format: functional; details: MTCC 1107, 48 h, read-out: IZ
In short: (§2)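 Spores from 4-day potato dextrose agar cultures, suspended in sterile water at 1.5 × 10⁵ CFU/mL. 0.2 mL was spread on potato dextrose agar. 5 mm filter-paper discs soaked with test compound were laid on the lawn. Incubation was 48 h at 28 °C, then the inhibition zone was measured in mm. Fluconazole was the positive control and acetone the negative control.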

Trichoderma viride [3] = experiment: Antifungal activity against Trichoderma viride MTCC 1107 assessed as zone of inhibition at 40 uM after 48 hrs by disc diffusion method; format: functional; details: MTCC 1107, 48 h, read-out: IZ; in short: as §2
Trichoderma viride [4] = experiment: Antifungal activity against Trichoderma viride MTCC 1107 assessed as zone of inhibition at 80 uM after 48 hrs by disc diffusion method; format: functional; details: MTCC 1107, 48 h, read-out: IZ; in short: as §2
Curvularia lunata [5] = experiment: Antifungal activity against Curvularia lunata MTCC 581 after 48 hrs; format: functional; details: MTCC 581, 48 h
Curvularia lunata [6] = experiment: Antifungal activity against Curvularia lunata MTCC 581 assessed as zone of inhibition at 20 uM after 48 hrs by disc diffusion method; format: functional; details: MTCC 581, 48 h, read-out: IZ; in short: as §2
Curvularia lunata [7] = experiment: Antifungal activity against Curvularia lunata MTCC 581 assessed as zone of inhibition at 40 uM after 48 hrs by disc diffusion method; format: functional; details: MTCC 581, 48 h, read-out: IZ; in short: as §2
Aspergillus flavus [8] = experiment: Antifungal activity against Aspergillus flavus MTCC 1021 after 48 hrs; format: functional
Curvularia lunata [9] = experiment: Antifungal activity against Curvularia lunata MTCC 581 assessed as zone of inhibition at 80 uM after 48 hrs by disc diffusion method; format: functional; details: MTCC 581, 48 h, read-out: IZ; in short: as §2
Aspergillus flavus [10] = experiment: Antifungal activity against Aspergillus flavus MTCC 1021 assessed as zone of inhibition at 80 uM after 48 hrs by disc diffusion method; format: functional; in short: as §2
Aspergillus niger [11] = experiment: Antifungal activity against Aspergillus niger MTCC 1108 after 48 hrs; format: functional
Aspergillus niger [12] = experiment: Antifungal activity against Aspergillus niger MTCC 1108 assessed as zone of inhibition at 80 uM after 48 hrs by disc diffusion method; format: functional; in short: as §2
Escherichia coli [13] = experiment: Antimicrobial activity against Escherichia coli ATCC 35218 after 24 hrs by broth micro serial dilution method; format: functional; details: ATCC 35218, 24 h
In short: (§3)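 This was broth microdilution in autoclaved Mueller-Hinton broth. 150 µL of compound per well was serially diluted […], and 50 µL of test organism was added. Plates were incubated 24 h at 37 °C and optical density was read.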

Escherichia coli [14] = experiment: Antimicrobial activity against Escherichia coli ATCC 35218 assessed as diameter of inhibition zone at 20 uM after 24 hrs by Kirby -Baur disc diffusion method; format: functional; details: ATCC 35218, 24 h, read-out: DIZ
In short: (§4)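 Kirby-Bauer disc diffusion was used. Acetone stocks (160 µM) were serially doubled down to 80, 40 and 20 µM. 4 µL of each went onto 5 mm sterile paper discs, which were dried 30 min at 50 °C. Inoculum was 1.5 × 10⁸ CFU/mL diluted to 3 × 10² CFU/mL, and 50 µL was spread on Mueller-Hinton agar. After 24 h at 37 °C the inhibition-zone diameter was measured. Ciprofloxacin served as positive control.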

Escherichia coli [15] = experiment: Antimicrobial activity against Escherichia coli ATCC 35218 assessed as diameter of inhibition zone at 40 uM after 24 hrs by Kirby -Baur disc diffusion method; format: functional; details: ATCC 35218, 24 h, read-out: DIZ; in short: as §4
Escherichia coli [16] = experiment: Antimicrobial activity against Escherichia coli ATCC 35218 assessed as diameter of inhibition zone at 80 uM after 24 hrs by Kirby -Baur disc diffusion method; format: functional; details: ATCC 35218, 24 h, read-out: DIZ; in short: as §4
Pseudomonas aeruginosa [17] = experiment: Antimicrobial activity against Pseudomonas aeruginosa ATCC 15499 after 24 hrs by broth micro serial dilution method; format: functional; details: ATCC 15499, 24 h; in short: as §3
Pseudomonas aeruginosa [18] = experiment: Antimicrobial activity against Pseudomonas aeruginosa ATCC 15499 assessed as diameter of inhibition zone at 80 uM after 24 hrs by Kirby -Baur disc diffusion method; format: functional; in short: as §4
Salmonella typhi [19] = experiment: Antimicrobial activity against Salmonella typhi ATCC 23564 after 24 hrs by broth micro serial dilution method; format: functional, Salmonella enterica subsp. enterica serovar Typhi; details: Salmonella enterica, ATCC 23564, 24 h
Salmonella typhi [20] = experiment: Antimicrobial activity against Salmonella typhi ATCC 23564 assessed as diameter of inhibition zone at 20 uM after 24 hrs by Kirby -Baur disc diffusion method; format: functional; details: Salmonella enterica subsp. enterica serovar Typhi
Salmonella typhi [21] = experiment: Antimicrobial activity against Salmonella typhi ATCC 23564 assessed as diameter of inhibition zone at 40 uM after 24 hrs by Kirby -Baur disc diffusion method; format: functional; details: Salmonella enterica subsp. enterica serovar Typhi
Salmonella typhi [22] = experiment: Antimicrobial activity against Salmonella typhi ATCC 23564 assessed as diameter of inhibition zone at 80 uM after 24 hrs by Kirby -Baur disc diffusion method; format: functional, Salmonella enterica subsp. enterica serovar Typhi; details: Salmonella enterica, ATCC 23564, 24 h; read-out: DIZ
Bacillus cereus [23] = experiment: Antimicrobial activity against Bacillus cereus MTCC 7350 after 24 hrs by broth micro serial dilution method; format: functional; details: MTCC 7350, 24 h; in short: as §3
Bacillus cereus [24] = experiment: Antimicrobial activity against Bacillus cereus MTCC 7350 assessed as diameter of inhibition zone at 20 uM after 24 hrs by Kirby -Baur disc diffusion method; format: functional; in short: as §4
Bacillus cereus [25] = experiment: Antimicrobial activity against Bacillus cereus MTCC 7350 assessed as diameter of inhibition zone at 40 uM after 24 hrs by Kirby -Baur disc diffusion method; format: functional; in short: as §4
Bacillus cereus [26] = experiment: Antimicrobial activity against Bacillus cereus MTCC 7350 assessed as diameter of inhibition zone at 80 uM after 24 hrs by Kirby -Baur disc diffusion method; format: functional; details: MTCC 7350, 24 h, read-out: DIZ; in short: as §4
Staphylococcus aureus [27] = experiment: Antimicrobial activity against Staphylococcus aureus ATCC 11632 after 24 hrs by broth micro serial dilution method; format: functional; details: ATCC 11632, 24 h; in short: as §3
Staphylococcus aureus [28] = experiment: Antimicrobial activity against Staphylococcus aureus ATCC 11632 assessed as diameter of inhibition zone at 20 uM after 24 hrs by Kirby -Baur disc diffusion method; format: functional; in short: as §4
Staphylococcus aureus [29] = experiment: Antimicrobial activity against Staphylococcus aureus ATCC 11632 assessed as diameter of inhibition zone at 40 uM after 24 hrs by Kirby -Baur disc diffusion method; format: functional; details: ATCC 11632, 24 h, read-out: DIZ; in short: as §4
Staphylococcus aureus [30] = experiment: Antimicrobial activity against Staphylococcus aureus ATCC 11632 assessed as diameter of inhibition zone at 80 uM after 24 hrs by Kirby -Baur disc diffusion method; format: functional; details: ATCC 11632, 24 h, read-out: DIZ; in short: as §4

Structure (SMILES)	inhibition in vivo at 200 mg/kg (Mus musculus)	IC50 (HCT-116)	IC50 (QG-56)	IC50 (HeLa)	IC50 (HepG2)	MIC (Trichoderma viride [1])	zone of inhibition at 20 µM (Trichoderma viride [2])	zone of inhibition at 40 µM (Trichoderma viride [3])	zone of inhibition at 80 µM (Trichoderma viride [4])	MIC (Curvularia lunata [5])	zone of inhibition at 20 µM (Curvularia lunata [6])	zone of inhibition at 40 µM (Curvularia lunata [7])	MIC (Aspergillus flavus [8])	zone of inhibition at 80 µM (Curvularia lunata [9])	inhibition zone (IZ) (Aspergillus flavus [10])	MIC (Aspergillus niger [11])	inhibition zone (IZ) (Aspergillus niger [12])	MIC (Escherichia coli [13])	zone of inhibition at 20 µM (Escherichia coli [14])	zone of inhibition at 40 µM (Escherichia coli [15])	further results
COc1cc(/C=C/c2nn(-c3ccccc3)c(/C=C/c3ccc(O)c(OC)c3)c2/N=N/c2ccc(S(=O)(=O)Nc3nc(C)cc(C)n3)cc2)ccc1O	37%	Not Active	100 µM	50 µM	> 100 µM	20 µM (≈ 14.6 µg/mL)	18 mm	19 mm	22 mm	20 µM (≈ 14.6 µg/mL)	18 mm	19 mm	inactive	22 mm	inactive	inactive	inactive	> 80 µM	9 mm	11 mm	zone of inhibition at 80 µM (Escherichia coli [16]): 12 mm; MIC (Pseudomonas aeruginosa [17]): > 80 µM; diameter of the inhibition zone (DIZ) (Pseudomonas aeruginosa [18]): inactive; MIC (Salmonella typhi [19]): > 80 µM; diameter of the inhibition zone (DIZ) (Salmonella typhi [20]): inactive; diameter of the inhibition zone (DIZ) (Salmonella typhi [21]): inactive; zone of inhibition at 80 µM (Salmonella typhi [22]): 9 mm; MIC (Bacillus cereus [23]): > 80 µM; diameter of the inhibition zone (DIZ) (Bacillus cereus [24]): inactive; diameter of the inhibition zone (DIZ) (Bacillus cereus [25]): inactive; zone of inhibition at 80 µM (Bacillus cereus [26]): 9 mm; MIC (Staphylococcus aureus [27]): > 80 µM; diameter of the inhibition zone (DIZ) (Staphylococcus aureus [28]): inactive; zone of inhibition at 40 µM (Staphylococcus aureus [29]): 8 mm; zone of inhibition at 80 µM (Staphylococcus aureus [30]): 9 mm
COc1ccc(NS(=O)(=O)c2ccc(/N=N/c3c(/C=C/c4ccc(O)c(OC)c4)nn(-c4ccccc4)c3/C=C/c3ccc(O)c(OC)c3)cc2)nn1	45.1%	Not Active	100 µM	50 µM	> 100 µM	40 µM (≈ 29.3 µg/mL)	12 mm	16 mm	19 mm	20 µM (≈ 14.6 µg/mL)	12 mm	16 mm	inactive	19 mm	inactive	inactive	inactive	> 80 µM	8 mm	9 mm	zone of inhibition at 80 µM (Escherichia coli [16]): 11 mm; MIC (Pseudomonas aeruginosa [17]): > 80 µM; diameter of the inhibition zone (DIZ) (Pseudomonas aeruginosa [18]): inactive; MIC (Salmonella typhi [19]): > 80 µM; diameter of the inhibition zone (DIZ) (Salmonella typhi [20]): inactive; diameter of the inhibition zone (DIZ) (Salmonella typhi [21]): inactive; zone of inhibition at 80 µM (Salmonella typhi [22]): 10 mm; MIC (Bacillus cereus [23]): > 80 µM; diameter of the inhibition zone (DIZ) (Bacillus cereus [24]): inactive; diameter of the inhibition zone (DIZ) (Bacillus cereus [25]): inactive; zone of inhibition at 80 µM (Bacillus cereus [26]): 9 mm; MIC (Staphylococcus aureus [27]): > 80 µM; diameter of the inhibition zone (DIZ) (Staphylococcus aureus [28]): inactive; zone of inhibition at 40 µM (Staphylococcus aureus [29]): 7 mm; zone of inhibition at 80 µM (Staphylococcus aureus [30]): 9 mm
